Experiment [1] concerns A2058. Kind of experiment: Apoptotic effect on A2058 cells by measuring hypodiploid DNA content after 18 hrs exposure to 5 uM. The experiment is classed as functional, Homo sapiens. The procedure, abridged: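 A2058 human melanoma cells kept at 37 °C in 5% CO2 and passaged with 5 mM EDTA. Exposed to agent at 5 μM for 18 h, trypsinized, fixed 30 min in ice-cold 70% ethanol, and treated with RNase A (1 mg/mL) at 37 °C for 30 min. Stained with PI for 30 min at room temperature in the dark. DNA content read by flow cytometry on 10 000 events, reported as the percentage of cells in the sub-G1 region.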

For the next experiment, the system named is M14. The experiment can be described thus: Antiproliferative activity against M14 melanoma cancer cells. The conditions noted are these: Homo sapiens. The experiment is classed as functional.
The subject of the next experiment is UACC-62. Kind of experiment: Antiproliferative activity against UACC62 melanoma cancer cells. The following applies: Homo sapiens. The experiment is classed as functional.
The next experiment concerns Nucleic Acid. The experiment can be described thus: Inhibition of cleavage activity of restriction endonuclease BamH1. The experiment is classed as nucleic-acid assay. In short, it runs like this:
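pBR322 plasmid DNA (0.5 μg) preincubated with compound at 5 μM in restriction buffer pH 7.5 plus BSA 0.1 mg/mL, 37 °C for 1 h. Excess BamHI (20 units) then added, 37 °C for a further 1 h, stopped at 65 °C for 20 min. Products run on 1.0% agarose in TAE at 100 V for 2 h and stained with ethidium bromide. Supercoiled/open-circular and fully linearized DNA run as controls.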

A further experiment relates to SN12C. The experiment can be described thus: Antiproliferative activity against SN12C Renal cancer cells. The conditions noted are these: Homo sapiens. The experiment is classed as functional.
In the next experiment the test system is SF-268. Kind of experiment: Antiproliferative activity against SF268 CNS cancer cells. The experiment is classed as functional. The following applies: Homo sapiens.
A further experiment has as its system RXF 393. Kind of experiment: Antiproliferative activity against RXF393 Renal cancer cells. The experiment is classed as functional. The following applies: Homo sapiens.
Experiment [2] relates to A2058. Kind of experiment: Accumulation of A2058 cells in G2/M phase as a measure for cell cycle arrest at 2 uM. The experiment is classed as functional, Homo sapiens. The procedure, abridged: (§1)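 Human melanoma A2058 cells exposed to graded concentrations (0–4 μM) for 24 h, DMSO as control. Cells collected by trypsinization, fixed in ice-cold 70% ethanol 30 min, treated with 1 mg/mL RNase A at 37 °C 30 min, then stained with propidium iodide/citrate/Triton X-100 at room temperature 30 min in the dark. DNA content of 10 000 events read by flow cytometry; G1, S and G2/M fractions gated from histograms.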

In experiment [3] the test system is A2058. Kind of experiment: Accumulation of A2058 cells in G1 phase as a measure for cell cycle arrest at 4 uM. The experiment is classed as functional, Homo sapiens. In short, it runs like this: as §1
The test system of experiment [4] is A2058. The experiment can be described thus: Apoptotic effect on A2058 cells by propidium iodide staining and Annexin V-FITC conjugate at 2 uM. The experiment is classed as functional, cell-based. The conditions noted are these: Homo sapiens. The procedure, abridged:
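A2058 cells given graded concentrations for 24 h, then 10^6 cells per sample labelled with annexin V–FITC together with propidium iodide and analysed by two-parameter flow cytometry. Percentage of annexin V-positive cells reported per concentration.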

For experiment [5], the system named is A2058. Kind of experiment: Accumulation of A2058 cells in G2/M phase as a measure for cell cycle arrest at 4 uM. The experiment is classed as functional, Homo sapiens. In short, it runs like this:
as §1

In experiment [6] the test system is A2058. Kind of experiment: Accumulation of A2058 cells in G2/M phase as a measure for cell cycle arrest at 1 uM. The experiment is classed as functional, Homo sapiens. The procedure, abridged: as §1
Experiment [7] has as its system A2058. The experiment can be described thus: Accumulation of A2058 cells in G1 phase as a measure for cell cycle arrest at 1 uM. The experiment is classed as functional, Homo sapiens. In short, it runs like this: as §1
Experiment [8] relates to A2058. The experiment can be described thus: Accumulation of A2058 cells in S phase as a measure for cell cycle arrest at 4 uM. The experiment is classed as functional, Homo sapiens. The procedure, abridged: as §1
Experiment [9] deals with A2058. Kind of experiment: Accumulation of A2058 cells in S phase as a measure for cell cycle arrest at 2 uM. The experiment is classed as functional, Homo sapiens. The procedure, abridged:
as §1

The test system of experiment [10] is A2058. The experiment can be described thus: Accumulation of A2058 cells in S phase as a measure for cell cycle arrest at 1 uM. The experiment is classed as functional, Homo sapiens. The procedure, abridged:
as §1

Experiment [11] deals with A2058. The experiment can be described thus: Accumulation of A2058 cells in G1 phase as a measure for cell cycle arrest at 2 uM. The experiment is classed as functional, Homo sapiens. The procedure, abridged:
as §1

Active and inactive are the calls of the source. No cut-off for these calls is given here.

Compound `COc1cc2c(cc1OCCCCCNC(=O)c1cc3ccccc3[nH]1)N=C[C@@H]1CCCN1C2=O` yielded an Activity in the experiment on A2058 [1] of 2.9%.

For orientation: GI50 means the concentration at which growth is held to half of that of the control. `COc1cc2c(cc1OCCCNC(=O)c1cc3ccccc3[nH]1)N=C[C@@H]1CCCN1C2=O`: the GI50 amounted to 173 nM with M14; 203 nM with UACC-62; 410 nM in the experiment on SN12C; 27 nM in the experiment on SF-268; 25 nM in the experiment on RXF 393. In the experiment with Nucleic Acid, the result was Active. Moreover, the Activity in the experiment on A2058 [1] stood at 46.8%.

With `COc1cc2c(cc1OC(=O)c1cc3ccccc3[nH]1)N=C[C@@H]1CCCN1C2=O`, the GI50 in the experiment on M14 stood at 162 nM; with UACC-62, 290 nM; in the experiment on SN12C, 210 nM. The compound further registered an Activity with A2058 [1] of 38.5%.

For `COc1cc2c(cc1OCCCCCCNC(=O)c1cc3ccccc3[nH]1)N=C[C@@H]1CCCN1C2=O`, the Activity with A2058 [2] came out at 47.7%; in the experiment with A2058 [3], 29.2%; in the experiment on A2058 [5], 12.5%; in the experiment with A2058 [6], 42.5%; in the experiment on A2058 [7] it was 41.1%; with A2058 [8] it was 42.8%. Moreover, the Activity in the experiment on A2058 [9] came to 25.2%; in the experiment on A2058 [10], 15.2%; in the experiment with A2058 [11] it was 25.7%; in the experiment on A2058 [1] it was 50.6%. The result with Nucleic Acid and in the experiment with A2058 [4] was Active.

Turning to `COc1cc2c(cc1O)N=C[C@@H]1CCCN1C2=O`, in the experiment on A2058 [1], the Activity amounted to 45%.

Take `COc1cc2c(cc1OCCCCNC(=O)c1cc3ccccc3[nH]1)N=C[C@@H]1CCCN1C2=O`: the outcome in the experiment with Nucleic Acid was Active. In the experiment with A2058 [1], this compound came in with an Activity of 46.8%.

The values above are taken from ChEMBL document CHEMBL1138123, “Design, synthesis, and biological evaluation of pyrrolo[2,1-c][1,4]benzodiazepine and indole conjugates as anticancer agents” (2006).
